According to ChEMBL document CHEMBL1128546 (J Med Chem, 1995):

Columns and labels:
[1] = target: 5-hydroxytryptamine receptor 1D (Homo sapiens, UniProt P28221); test: Binding affinity to recombinant human 5-hydroxytryptamine 1D receptor alpha
Summary of the method: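 Binding to the cloned human receptor subtype. Values are Ki, given as the mean of one or two independent experiments, each run in duplicate.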

Oryctolagus cuniculus [2] = species: Oryctolagus cuniculus; test: Maximum vein contraction obtained relative to 5-hydroxytryptamine; assay type: functional
Oryctolagus cuniculus [3] = species: Oryctolagus cuniculus; test: The compound was tested for functional activity by measuring the contraction of saphenous vein from New Zealand white rabbit

5-hydroxytryptamine receptor 1D, sequence (P28221 whole entry): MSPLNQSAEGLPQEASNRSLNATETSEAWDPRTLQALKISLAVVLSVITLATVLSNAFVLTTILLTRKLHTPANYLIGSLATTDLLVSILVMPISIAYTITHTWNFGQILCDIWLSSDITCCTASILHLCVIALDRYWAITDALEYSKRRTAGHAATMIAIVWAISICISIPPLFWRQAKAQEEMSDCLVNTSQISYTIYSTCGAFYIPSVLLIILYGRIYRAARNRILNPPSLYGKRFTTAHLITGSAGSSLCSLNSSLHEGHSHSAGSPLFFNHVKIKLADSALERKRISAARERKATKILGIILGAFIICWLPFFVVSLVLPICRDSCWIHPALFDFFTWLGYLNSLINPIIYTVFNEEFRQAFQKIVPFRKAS

Row | SMILES | Ki [1] [pM] | Rel max (Oryctolagus cuniculus [2]) | pD2 (Oryctolagus cuniculus [3])
1 | CN(C)S(=O)(=O)Nc1ccc(N2CCN(C(=O)COc3ccc4[nH]cc(CCN)c4c3)CC2)cc1.Cl.O | 260 | 0.96 | 7.2
2 | NCCc1c[nH]c2ccc(OCCCCCC(=O)N3CCN(c4ccc(N)cc4)CC3)cc12 | 380 | 0.79 | 8.09
3 | NCCc1c[nH]c2ccc(OCC(=O)N3CCN(c4ccc(NC(=O)c5ccccc5)cc4)CC3)cc12 | 1700 | 0.9 | 7.31
4 | CC(=O)Nc1ccc(N2CCN(C(=O)COc3ccc4[nH]cc(CCN)c4c3)CC2)cc1 |  | 1.01 | 6.67
5 | NCCc1c[nH]c2ccc(OCC(=O)N3CCN(c4ccccc4)CC3)cc12 | 1200 | 0.68 | 7.63
6 | CS(=O)(=O)Nc1ccc(N2CCN(C(=O)CCCCCOc3ccc4[nH]cc(CCN)c4c3)CC2)cc1 |  | 1.05 | 8.33
7 | N#Cc1ccccc1N1CCN(C(=O)COc2ccc3[nH]cc(CCN)c3c2)CC1 | 920 | 1.22 | 7.42
8 | NCCc1c[nH]c2ccc(OCC(=O)N3CCN(c4ccc(N)cc4)CC3)cc12 | 2920 | 0.83 | 6.88
9 | Cc1ccccc1N1CCN(C(=O)COc2ccc3[nH]cc(CCN)c3c2)CC1 |  | 1.01 | 5.86
10 | NCCc1c[nH]c2ccc(O)cc12 [SEROTONIN] |  | 1 | 
11 | NCCc1c[nH]c2ccc(OCC(=O)N3CCN(c4ccc(CN)cc4)CC3)cc12 | 930 | 0.92 | 6.8
12 | NCCc1c[nH]c2ccc(OCCCCC(=O)N3CCN(c4ccc(N)cc4)CC3)cc12 | 1400 | 0.73 | 7.05
13 | CN(C)CCc1c[nH]c2ccc(Cn3cncn3)cc12 [RIZATRIPTAN] |  | 1.42 | 6.15
14 | NCCc1c[nH]c2ccc(OCCCC(=O)N3CCN(c4ccc([N+](=O)[O-])cc4)CC3)cc12 | 1200 | 1.06 | 6.91
15 | CS(=O)(=O)Nc1ccc(N2CCN(C(=O)COc3ccc4[nH]cc(CCN)c4c3)CC2)cc1 | 560 | 1.21 | 7.62
16 | NCCc1c[nH]c2ccc(OCC(=O)N3CCN(c4ccc([N+](=O)[O-])cc4)CC3)cc12 | 420 | 0.52 | 6.12
17 | CN(C)CCc1c[nH]c2ccc(C[C@H]3COC(=O)N3)cc12 [ZOLMITRIPTAN] | 920 | 1.48 | 6.13
18 | NCCc1c[nH]c2ccc(OCC(=O)N3CCN(c4ccccc4CN)CC3)cc12 | 6900 | 0.9 | 6.52
19 | CS(=O)(=O)NCc1ccccc1N1CCN(C(=O)COc2ccc3[nH]cc(CCN)c3c2)CC1 | 1800 | 0.93 | 6
20 | NCCc1c[nH]c2ccc(OCC(=O)N3CCN(c4ccccc4[N+](=O)[O-])CC3)cc12 | 580 | 0.87 | 6.33
21 | CS(=O)(=O)NCc1ccc(N2CCN(C(=O)COc3ccc4[nH]cc(CCN)c4c3)CC2)cc1 | 1000 | 0.88 | 6.92
22 | NCCc1c[nH]c2ccc(OCCCCC(=O)N3CCN(c4ccc([N+](=O)[O-])cc4)CC3)cc12 | 2500 | 0.71 | 6.74
23 | CNS(=O)(=O)Cc1ccc2[nH]cc(CCN(C)C)c2c1 |  | 1.26 | 5.75
24 | NCCc1c[nH]c2ccc(OCCCCCC(=O)N3CCN(c4ccc([N+](=O)[O-])cc4)CC3)cc12 | 340 | 0.73 | 7
